According to ChEMBL document CHEMBL3600298, “Antiproliferative and apoptosis-inducing activities of novel naphthalimide-cyclam conjugates through dual topoisomerase (topo) I/II inhibition” (Bioorg Med Chem, 2015):
Active and inactive are the calls of the source. No cut-off for these calls is given here.

Legend:
HeLa [1] = test: Induction of apoptosis in human HeLa cells assessed as late apoptotic cells level at 10 uM incubated for 24 hrs by annexin V-FITC and propidium iodide staining based flow cytometry (reference value: 1.81%); type: functional
Procedure, shortened: (§1)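 HeLa cells seeded at 1 × 10^6 per well and exposed to compound at 10 μM for 24 h. Cells then treated with cold PBS and resuspended in binding buffer. Annexin V-FITC added, followed by 15 min at 4 °C in the dark. Apoptotic cells quantified by annexin V/PI double staining.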

HCT-116 = test: Cytotoxicity against human HCT116 cells incubated for 24 hrs by sulforhodamine B assay; type: functional, cell-based; conditions: HCT-116, 24 h
[2] = molecular target: DNA topoisomerase 2-alpha (Homo sapiens) (UniProt P11388); test: Inhibition of human topoisomerase 2 assessed as reduction in ATP-dependent kDNA decatenation at 100 uM incubated for 30 mins by ethidium bromide staining based electrophoresis method
A549 = test: Cytotoxicity against human A549 cells incubated for 24 hrs by sulforhodamine B assay; type: functional, cell-based; conditions: A549, 24 h
HeLa [3] = test: Induction of apoptosis in human HeLa cells assessed as early apoptotic cells level at 10 uM incubated for 24 hrs by annexin V-FITC and propidium iodide staining based flow cytometry (reference value: 0.72%); type: functional; procedure, shortened: as §1
HeLa [4] = test: Induction of apoptosis in human HeLa cells at 10 uM incubated for 24 hrs by annexin V-FITC and propidium iodide staining based flow cytometry; type: functional; procedure, shortened: as §1
Bos taurus [5] = species: Bos taurus; test: Inhibition of calf thymus topoisomerase 1 assessed as reduction in relaxation of supercoiled pBR322 DNA at 100 uM incubated for 30 mins by ethidium bromide staining based electrophoresis method
Procedure, shortened: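 Calf thymus topo I (0.1 unit) incubated with 0.5 μg supercoiled pBR322 DNA and compound for 30 min at 37 °C in topo I buffer with 0.01% BSA, 20 μL total. Reaction stopped with SDS/loading dye. Samples run on 0.8% agarose in TAE, 35 min at 120 V, then stained with ethidium bromide and imaged under UV.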

HeLa [6] = test: Cytotoxicity against human HeLa cells incubated for 24 hrs by sulforhodamine B assay; type: functional, cell-based
Bos taurus [7] = species: Bos taurus; test: Inhibition of calf thymus topoisomerase 1 assessed as reduction in relaxation of supercoiled pBR322 DNA at 200 uM incubated for 30 mins by ethidium bromide staining based electrophoresis method
Procedure, shortened: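 Calf thymus topo I, 0.1 units, with 0.5 µg supercoiled pBR322 DNA and compound in topo I buffer with 0.01% BSA, 20 µL total. Incubated 30 min at 37 °C. Reaction stopped with 10% SDS plus loading dye. Run on 0.8% agarose gel in TAE, 35 min at 120 V. Gel stained with ethidium bromide and imaged under UV.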

Calf thymus DNA = test: Binding affinity to calf thymus DNA assessed as induction of conformational changes at 20 uM by CD spectroscopy; type: nucleic-acid assay; conditions: Bos taurus
Procedure, shortened: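 ct-DNA in 20 mM Tris–HCl pH 7.4, concentration set from molar absorption coefficient 6600 M−1 cm−1, A260/A280 above 1.8; 100 μM DNA with 20 μM compound for 2 h at 25 °C; CD spectra recorded 200–400 nm in 1 cm quartz cell.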

DNA topoisomerase 2-alpha (Homo sapiens), sequence (P11388 whole entry): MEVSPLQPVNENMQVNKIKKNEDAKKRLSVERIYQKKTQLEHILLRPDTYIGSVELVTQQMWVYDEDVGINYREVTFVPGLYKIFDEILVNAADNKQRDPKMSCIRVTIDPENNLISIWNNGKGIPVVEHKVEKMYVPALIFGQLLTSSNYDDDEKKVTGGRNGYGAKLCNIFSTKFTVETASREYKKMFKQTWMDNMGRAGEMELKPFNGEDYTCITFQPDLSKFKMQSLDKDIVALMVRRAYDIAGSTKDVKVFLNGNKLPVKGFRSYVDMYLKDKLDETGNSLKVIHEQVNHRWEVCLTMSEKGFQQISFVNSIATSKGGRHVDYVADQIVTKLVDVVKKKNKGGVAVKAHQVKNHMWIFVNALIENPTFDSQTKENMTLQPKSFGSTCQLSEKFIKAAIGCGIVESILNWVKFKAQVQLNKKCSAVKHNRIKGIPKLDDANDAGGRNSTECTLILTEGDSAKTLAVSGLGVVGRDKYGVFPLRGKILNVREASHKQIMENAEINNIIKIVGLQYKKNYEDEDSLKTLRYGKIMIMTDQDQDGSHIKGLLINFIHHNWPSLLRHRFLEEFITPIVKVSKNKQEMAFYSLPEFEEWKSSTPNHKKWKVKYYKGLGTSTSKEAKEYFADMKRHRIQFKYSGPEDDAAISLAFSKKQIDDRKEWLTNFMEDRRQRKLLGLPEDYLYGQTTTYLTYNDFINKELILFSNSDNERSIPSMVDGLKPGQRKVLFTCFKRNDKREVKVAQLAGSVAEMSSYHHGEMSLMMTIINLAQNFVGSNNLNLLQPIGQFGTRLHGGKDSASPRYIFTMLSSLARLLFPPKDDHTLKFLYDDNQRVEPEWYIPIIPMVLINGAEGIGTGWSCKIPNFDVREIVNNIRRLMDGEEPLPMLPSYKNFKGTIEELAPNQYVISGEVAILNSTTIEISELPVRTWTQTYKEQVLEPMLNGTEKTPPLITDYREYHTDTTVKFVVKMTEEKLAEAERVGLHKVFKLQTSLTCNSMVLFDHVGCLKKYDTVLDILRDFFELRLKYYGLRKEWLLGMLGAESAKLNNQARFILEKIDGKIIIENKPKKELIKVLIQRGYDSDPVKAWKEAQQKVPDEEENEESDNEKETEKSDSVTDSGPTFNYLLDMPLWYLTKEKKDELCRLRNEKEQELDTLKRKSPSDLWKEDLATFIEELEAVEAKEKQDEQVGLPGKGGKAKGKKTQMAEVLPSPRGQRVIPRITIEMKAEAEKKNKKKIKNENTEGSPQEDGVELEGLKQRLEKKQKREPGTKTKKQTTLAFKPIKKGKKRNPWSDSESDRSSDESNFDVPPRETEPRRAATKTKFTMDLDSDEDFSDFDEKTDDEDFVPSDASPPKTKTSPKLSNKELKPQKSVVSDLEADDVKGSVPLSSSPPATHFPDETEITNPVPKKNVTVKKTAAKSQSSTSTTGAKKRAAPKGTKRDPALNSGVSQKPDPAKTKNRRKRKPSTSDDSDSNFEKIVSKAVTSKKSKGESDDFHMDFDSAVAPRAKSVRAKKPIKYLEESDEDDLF

Structure (SMILES)	Activity (HeLa [1])	IC50 (HCT-116)	inhibition [2]	IC50 (A549)	Activity (HeLa [3])	Activity (HeLa [4])	inhibition (Bos taurus [5])	IC50 (HeLa [6])	inhibition (Bos taurus [7])	Activity (Calf thymus DNA)
CCCCCCCCCCCCNc1ccc2c3c(cccc13)C(=O)N(CCCN1CCCNCCNCCCNCC1)C2=O	32.47%	13 µM	Active	15.8 µM	59.52%	>90%	Active	9.36 µM	–	–
CC[C@@]1(O)C(=O)OCc2c1cc1n(c2=O)Cc2cc3ccccc3nc2-1	–	–	–	–	–	–	–	–	Active	–
CCCCNc1ccc2c3c(cccc13)C(=O)N(CCCN1CCCNCCNCCCNCC1)C2=O	–	> 50 µM	–	> 50 µM	–	–	–	> 50 µM	–	–
CCCCCCCCNc1ccc2c3c(cccc13)C(=O)N(CCCN1CCCNCCNCCCNCC1)C2=O	98.46%	8.07 µM	Active	11.6 µM	1.49%	>90%	Active	8.4 µM	–	Active
CNc1ccc2c3c(cccc13)C(=O)N(CCCN1CCCNCCNCCCNCC1)C2=O	–	> 50 µM	–	> 50 µM	–	–	–	> 50 µM	–	–
CCCCN1C(=O)c2cccc3c(NCCN4CCCNCCNCCCNCC4)ccc(c23)C1=O	–	29.2 µM	–	38.9 µM	–	–	–	19.2 µM	–	–
C1CNCCNCCCNCCNC1	–	> 50 µM	–	> 50 µM	–	–	–	> 50 µM	–	–
CCCCCCCCCCCCN1C(=O)c2cccc3c(NCCN4CCCNCCNCCCNCC4)ccc(c23)C1=O	13.54%	18.2 µM	Active	18.4 µM	86.4%	>90%	Active	11.8 µM	–	–
COc1cccc2c1C(=O)c1c(O)c3c(c(O)c1C2=O)C[C@@](O)(C(=O)CO)C[C@@H]3O[C@H]1C[C@H](N)[C@H](O)[C@H](C)O1	–	–	Active	–	–	–	–	–	–	–
CCCCCCCCN1C(=O)c2cccc3c(NCCN4CCCNCCNCCCNCC4)ccc(c23)C1=O	60.48%	16.7 µM	Active	15.8 µM	39.47%	>90%	Active	10.1 µM	–	–
CN1C(=O)c2cccc3c(NCCN4CCCNCCNCCCNCC4)ccc(c23)C1=O	–	34.1 µM	–	34.3 µM	–	–	–	13.8 µM	–	–
CN(C)CCN1C(=O)c2cccc3cc(N)cc(c23)C1=O [AMONAFIDE]	–	–	Active	–	–	–	Active	9.52 µM	–	–
